Bioassay records from PubChem BioAssay.
Hits are enriched below; roughly 2.4% of the tested compounds scored in any of these assays.
aDG glyco up = alpha-DG glycosylation activation | activation, % at 10 µM | Pro5-aDG cells, alpha-DG glycosylation AlphaScreen (IIH6); 0% Pro5, 100% B10-LARGE cell signal | AID 624168 | 0.22% of 360,000 active;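 active = activation of at least 8% versus controls, or a plate z-score of at least 8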;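 note: Pro5 are CHO cells carrying HIG-tagged alpha-DG that lacks glycosylation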
NTR1 ag = activates human neurotensin receptor 1 | NTR1-U2OS beta-arrestin-GFP spot imaging, agonist mode | activation, % at 20 µM | 0.17% of 330,000 active | AID 493036;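 active = activation at or above 40% of the spot to cytoplasm intensity ratio, with at least 20 cells analyzed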
Target sequence (P30989 whole entry, looked up): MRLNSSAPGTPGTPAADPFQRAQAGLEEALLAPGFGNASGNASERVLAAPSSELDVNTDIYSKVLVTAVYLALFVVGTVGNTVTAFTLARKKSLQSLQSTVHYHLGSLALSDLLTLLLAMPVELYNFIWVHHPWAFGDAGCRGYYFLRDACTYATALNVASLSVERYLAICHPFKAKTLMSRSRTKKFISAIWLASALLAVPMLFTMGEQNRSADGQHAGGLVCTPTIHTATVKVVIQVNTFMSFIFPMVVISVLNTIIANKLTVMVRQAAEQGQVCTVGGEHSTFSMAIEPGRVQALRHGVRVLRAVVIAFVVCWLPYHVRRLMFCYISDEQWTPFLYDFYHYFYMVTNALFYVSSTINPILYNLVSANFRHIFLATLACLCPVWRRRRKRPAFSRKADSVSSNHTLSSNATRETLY
MC4R antagonist = antagonists of human melanocortin 4 receptor (MC4R) | P32245 | MC4R-expressing cells, MTII-stimulated cAMP, LANCE TR-FRET | inhibition, % at 6.5 µM | 0.48% of 360,000 active | AID 540295;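 active = inhibition above its plate's cutoff, the mean of tested wells on that plate plus 3 SD, cut at about 29% in these data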
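material = U2OS cells stably expressing human melanocortin 4 receptor (MC4R) | also added = Melanotan II challenge | dosing = single nominal compound dose of 6.5 µM | detection = TR-FRET with Eu-cAMP and labeled anti-cAMP, 671 nm | replication = singlicate | timing = compound 30 min, challenge 1 h, detection 1 h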
Tb MetRS inh = blocks T. brucei methionyl-tRNA synthetase activity | purified T. brucei MetRS, ATP depletion, Kinase-Glo luminescence | inhibition, % at 11.9 µM | 0.4% of 360,000 active;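 active = inhibition above a per-plate cutoff of the control wells' mean inhibition plus 3 SD, cut at about 5.5% in these data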
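technique = Kinase-Glo luminescence, ATP depletion format | system = purified MetRS (methionyl-tRNA synthetase) enzyme from Trypanosoma brucei | timing = 15 min preincubation, 2 h reaction, all 25 °C | evaluation = percent inhibition versus plate control medians | dosing = single dose, 11.9 µM final nominal, 0.9% final DMSO | also added = substrates ATP, L-methionine and bulk Escherichia coli tRNA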
MC4R barr agon = human MC4R agonism via beta-arrestin; U2OS MC4R beta-arrestin complementation, luminescence; percent of melanotan II response, DMSO zero; activation, % at 8.9 µM; 0.98% of 360,000 active; AID 540308;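 active = activation above a per-plate cutoff, the mean activation of sample wells on that plate plus 3 SD, cut at about 8% in these data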
TAG inh = triacylglycerol accumulation inhibition | 0.66% of 230,000 active | H9c2 cells, Nile Red lipid (TAG) fluorescence; cells loaded with 200 µM oleic acid | inhibition, % at 12.5 µM | AID 651582;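 active = pattern-corrected inhibition of lipid staining of at least 50% with the nuclear-stain viability signal not falling by more than 50%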
Each line names hits and unclear results; the compound was inactive in the other large screens.

CN(c1ccccc1)S(=O)(=O)c1ccc(NC(=O)c2ccccc2)cc1	none (no result: TAG inh)
CC(Sc1nc2c(cc1C#N)CCCCC2)C(=O)O (centres undefined)	none (no result: aDG glyco up, MC4R antagonist, Tb MetRS inh, MC4R barr agon, TAG inh)
N#Cc1cccnc1N1CCN(C(C(=O)NC2CCCC2)c2ccc(F)cc2)CC1 (centres undefined)	none (no result: NTR1 ag, MC4R antagonist, MC4R barr agon, TAG inh)
COc1ccc2cc1Oc1ccc(cc1)CC1c3c(cc(OC)c4c3Oc3cc5c(cc3O4)CCNC5C2)CCN1C (centres undefined)	MC4R barr agon 45.0 (no result: TAG inh)
Cc1ccccc1OCc1nnc(SCC(=O)Nc2ccc3nc(SCC(=O)NC(C)(C)C)sc3c2)n1C	MC4R barr agon 10.7
CCn1nc(NC(=O)Cc2ccc(OC)cc2)c2cc3cccc(C)c3nc21	MC4R barr agon 9.3
C=CCNCCCCOc1ccc(Br)cc1C	none (no result: TAG inh)
CC(c1ccc(O)cc1)(c1ccc(O)cc1)c1ccc(CCBr)cc1	MC4R barr agon 17.7 (no result: TAG inh)
C/C(=N\NC(=O)C12CCC(C)(C(=O)O1)C2(C)C)c1ccccc1O (centres undefined)	TAG inh 52.5
O=[N+]([O-])c1cccc(-c2cn3nc(-c4ccccc4)c(-c4ccccc4)nc3n2)c1	none
O=Nc1c(O)c2ccccc2c2ccccc12	TAG inh 98.5 (no result: NTR1 ag)
CCOc1cccc(C2C(C#N)=C(N)Oc3cc(C)n(Cc4ccccn4)c(=O)c32)c1OCC (centres undefined)	none
Cc1cc(NC(=O)CSc2c[nH]c3ccccc23)no1	none
COc1ccc(-c2nnc3sc(COc4ccccc4)nn23)cc1	none (no result: TAG inh)
CC(=O)Nc1cccc(OCc2cnc(Cl)s2)c1	none
CC(C)(C)c1ccc(OCc2cnc(Cl)s2)cc1	MC4R barr agon 9.3
CNc1nc(SCC(=O)Nc2ccccc2)nc(N2CCOCC2)n1	none
COc1ccccc1NC(=O)c1nc(S(=O)(=O)Cc2ccccc2)ncc1Cl	none (no result: TAG inh)
NC(=O)C1(N2CCCCC2)CCN(C(=S)Nc2ccc(F)cc2)CC1	MC4R barr agon 8.5 (no result: TAG inh)
CC(=O)Nc1ccc(S(=O)(=O)Nc2cccc(-c3nc4cc(C)ccc4o3)c2)cc1	aDG glyco up 3.9
CCCNC(=O)C1(C)CCCN(Cc2csc(-c3ccccc3)n2)C1 (centres undefined)	none (no result: NTR1 ag)
COc1cccc(-c2sc3ccccc3c2-c2ccc(OCCN3CCCCC3)cc2)c1	MC4R barr agon 18.0
CCOC(=O)C1(C)CCCN(C(=O)c2cc(C#N)cs2)C1 (centres undefined)	none (no result: NTR1 ag)
CN(C)CCNc1cccc2sc3ccc(O)cc3c(=O)c12	none (no result: NTR1 ag, MC4R antagonist, MC4R barr agon, TAG inh)
O=C(Nc1ccc2nc([C@@H]3O[C@H](CO)[C@@H](O)[C@H](O)[C@H]3O)[nH]c2c1)NC(c1ccccc1)c1ccccc1	none (no result: NTR1 ag)
OC(CNCCC(c1ccccc1)c1ccccc1)COc1ccccc1 (centres undefined)	MC4R barr agon 25.4
Cn1c(SCC(=O)Nc2ccccc2)nnc1-c1ccc(NC(=O)CCc2ccccc2)cc1	MC4R barr agon 9.3
Cc1cccc(/C(N)=N/OC(=O)COc2ccc(Cl)c(C)c2)c1	none (no result: TAG inh)
Cc1ccc(C(=O)OC(C(=O)Nc2ccc(Cl)cc2C(F)(F)F)c2ccccc2)cc1 (centres undefined)	MC4R barr agon 9.5
O=C(Cc1coc2ccc3ccccc3c12)NCc1ccccc1	none (no result: TAG inh)
COc1ccc2cc1Oc1ccc(cc1)C[C@H]1c3c(cc(OC)c4c3Oc3c(ccc5c3[C@H](C2)N(C)CC5)O4)CCN1C	TAG inh 108.7
O=C(CC(Nc1ccccc1)C(=O)O)c1ccccc1 (centres undefined)	none
C=C(C)C(O)CC/C(C)=C/Cc1c(O)ccc(C(=O)/C=C/c2ccc(O)cc2)c1O (centres undefined)	MC4R barr agon 9.6 (no result: TAG inh)
Cc1noc(C)c1-c1ccc(C(=O)NC2CCCCC2)c2occc12	none (no result: NTR1 ag)
COC(=O)C1(C(=O)OC)C[C@H](c2ccc(OC)cc2)N(Cc2ccccc2OC)[C@@H]1c1cccs1	none (no result: NTR1 ag, MC4R antagonist, MC4R barr agon, TAG inh)
